# Rows were chosen to be rich in hits. Some 5.4% of all compounds tested hit in one or more screens of this group.
# T cruzi inh – blocks replication of Trypanosoma cruzi | T. cruzi beta-gal in NIH3T3, luminescence, 90 h | inhibition, % (concentration not given with the values) | hit rate 1.4% among 300,000 | AID 1885;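 active = mean inhibition across valid replicates above about 55%, limit read from the data; inconclusive = mean below that limit but half or more replicates reach it; inactive = mean below it, under half of replicates reach it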;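 note: signal also drops with host cell toxicity which is not excluded here; 0% = plate median of DMSO wells and 100% = zero luminescence signal; higher percent means less beta-gal luminescence so fewer parasites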
#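 compound dosing = single 50 nL compound addition per well in DMSO | material = NIH/3T3 host cells with β-galactosidase reporter T. cruzi | input = 5,000 host fibroblasts per well | timing = ≥90 h infection period, 3 h prior cell attachment | read-out basis = percent inhibition of parasite-derived β-gal signal | detection = GalScreen β-gal luminescence, detergent lysis, 60 min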
# aSyn 5UTR inh – 5' untranslated region of α-synuclein, MLPCN primary screen; alpha-synuclein 5'UTR reporter, inhibitor activity; inhibition, % (tested at 7.5 µM); hit rate 0.82% among 300,000; in the data active = inhibition above about 60%; inconclusive = no clear call, values can overlap the other calls;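 note: H4 neuroglioblastoma cells stably carrying SNCA 5'UTR luciferase fusion; 0% = DMSO wells and 100% = positive control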
# CSC inhib – cancer stem cell inhibition | cancer stem cell-like cells viability, luminescence | inhibition, % at 7.5 µM | hit rate 1.1% among 300,000; in the data active = inhibition above about 75%; inconclusive = no clear call, values can overlap the other calls; tested in HMLE shEcad cells
# Mdm2-MdmX inh – disrupts the human Mdm2-MdmX interaction; O15151+Q00987; SaOS-2 split-luciferase Mdm2/MdmX complementation, luminescence; inhibition, % at 8 µM; hit rate 3% among 330,000;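 active = inhibition of at least 50% at 8 µM in the primary screen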
# Target sequence (O15151 whole entry, looked up): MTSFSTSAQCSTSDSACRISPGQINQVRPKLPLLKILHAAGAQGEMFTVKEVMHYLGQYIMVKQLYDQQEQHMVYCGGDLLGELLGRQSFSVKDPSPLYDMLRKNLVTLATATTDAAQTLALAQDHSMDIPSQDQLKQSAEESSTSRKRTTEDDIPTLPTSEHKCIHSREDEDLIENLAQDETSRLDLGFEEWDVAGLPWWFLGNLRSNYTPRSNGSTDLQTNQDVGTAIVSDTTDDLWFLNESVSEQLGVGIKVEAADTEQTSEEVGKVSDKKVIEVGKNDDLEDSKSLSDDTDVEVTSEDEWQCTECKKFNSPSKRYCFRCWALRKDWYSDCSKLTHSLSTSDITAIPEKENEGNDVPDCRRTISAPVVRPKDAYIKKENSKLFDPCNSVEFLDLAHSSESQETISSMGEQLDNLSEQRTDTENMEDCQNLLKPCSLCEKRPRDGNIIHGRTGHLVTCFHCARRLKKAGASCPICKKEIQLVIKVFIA
# Target sequence (Q00987 whole entry, looked up): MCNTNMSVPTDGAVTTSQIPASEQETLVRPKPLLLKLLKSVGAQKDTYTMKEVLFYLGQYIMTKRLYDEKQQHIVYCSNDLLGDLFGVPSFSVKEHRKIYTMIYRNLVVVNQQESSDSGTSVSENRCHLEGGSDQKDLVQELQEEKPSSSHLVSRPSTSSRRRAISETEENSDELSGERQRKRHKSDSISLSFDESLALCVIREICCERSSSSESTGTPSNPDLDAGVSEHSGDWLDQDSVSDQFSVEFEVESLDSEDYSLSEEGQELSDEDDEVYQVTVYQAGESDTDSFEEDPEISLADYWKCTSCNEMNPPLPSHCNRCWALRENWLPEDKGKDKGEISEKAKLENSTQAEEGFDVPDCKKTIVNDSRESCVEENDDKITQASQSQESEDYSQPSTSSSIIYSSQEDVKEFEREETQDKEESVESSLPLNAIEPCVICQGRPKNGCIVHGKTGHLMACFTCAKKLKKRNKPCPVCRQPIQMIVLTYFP
# SKKanGAS inh – blocks kanamycin growth of S. pyogenes SKKanGAS strain | inhibition, % at 7.5 µM | hit rate 1.3% among 300,000 | AID 1662 | BacTiter-Glo, 6 h;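 active = mean replicate score, as percent of positive control median, at least 50; inconclusive = mean below 50 but one replicate at or above 50; inactive = mean and every replicate below 50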;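 note: strain carries kanamycin resistance gene driven by streptokinase promoter and grows in 40 µg/ml kanamycin; loss of luminescence reflects streptokinase promoter inhibition or plain growth inhibition; 0% = median of DMSO wells and 100% = positive control at its reference dose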
# Mdm2-MdmX conf – confirmation of human Mdm2/MdmX interaction inhibitors | shares compounds with Mdm2-MdmX inh | Mdm2-MdmX binding, luminescent assay | inhibition, % at 8 µM | hit rate 55% among 10,000 | AID 489028; in the data active = inhibition above about 40%
# FLuc counter – counter-screen for Mdm2/MdmX inhibitors: full-length luciferase; inhibition, % at 8 µM; hit rate 77% among 6,200; SaOS-2 full-length luciferase counterscreen, luminescence; shares compounds with Mdm2-MdmX inh;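 active = mean inhibition at 8 µM reaching about 37%, which flags the compound as non-specific, limit read from the data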;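 note: p53-null SaOS-2 cells with luciferase driven by a doxycycline-inducible promoter; compound on cells about two nights before reading with doxycycline added after day one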
# * = called active by the depositor; ? = inconclusive; . = no result shown.
SMILES,T cruzi inh,aSyn 5UTR inh,CSC inhib,Mdm2-MdmX inh,SKKanGAS inh,Mdm2-MdmX conf,FLuc counter
O=C(NCc1nc(-c2ccc(C(F)(F)F)cc2)no1)Nc1cc(Cl)cc(Cl)c1,60*,-4,134*,93*,109*,81*,45*
O=C(NC(Nc1nc2ccc([N+](=O)[O-])cc2s1)(C(F)(F)F)C(F)(F)F)c1cccnc1,56*,?,70,100*,13,94*,22
O=C(NCc1nnnn1-c1ccc(F)cc1)c1ccc([N+](=O)[O-])o1,46,-136,-8,20,19,.,.
COc1cccc(CN(C)C(=O)c2ccc(OCC(=O)Nc3cccc(C(F)(F)F)c3)c(OC)c2)c1,15,34,26,35,19,.,.
COc1cccc(N2CCN(c3ncnc4c3[nH]c3ccc(F)cc34)CC2C)c1 (configuration not stated),?,47,-9,98*,?,100*,1
O=C(c1ccc2c(=O)n(C3CCCC3)c(=S)[nH]c2c1)N1CCc2ccccc21,5,-17,-28,11,25,.,.
NC(=O)c1c(NC(=O)Cn2cnc([N+](=O)[O-])n2)sc2c1CCCC2,51,22,.,14,1,.,.
COc1ccc(C(=O)CC(=O)c2ccccc2O)cc1,3,-218,7,-4,24,.,.
Cc1ccc(C)c(N2CCN(CCCNC(=O)CCC(=O)N3CCOc4ccc(Cl)cc43)CC2)c1,5,5,44,78*,8,43*,56*
CC(C)Cc1ccccc1S(N)(=O)=O,-32,-17,-7,-11,5,.,.
CCC(C)N(C(=O)c1csnn1)C(C(=O)NC1CCCC1)c1ccccc1F (configuration not stated),5,3,-11,-20,-10,.,.
CC(C)(C)CN1CCC(n2nccc2NC(=O)c2ccccc2Cl)CC1,4,-7,-5,-15,32,.,.
CCOc1ncccc1C(=O)NNC(=O)CSc1ccc(Cl)cc1,.,.,-13,26,.,.,.
CCN(C(=O)CSc1nc(-c2ccccc2)c(-c2ccccc2)[nH]1)C1CCS(=O)(=O)C1 (configuration not stated),-4,15,-5,3,-2,.,.
CCN1C(=O)C(O)(C2COC(C)(C)CC2=O)c2cc(Br)ccc21 (configuration not stated),3,6,36,55*,-12,52*,68*
O=C1N=c2ccc(Br)cc2=C1c1sc(=O)[nH]c1O,-6,12,19,24,24,.,.
CC1(C)C(=O)Nc2ccccc2N1C(=O)COC(=O)c1cccnc1Cl,.,.,2,-23,.,.,.
COc1ccccc1NC(=O)c1sc2ncn(CC(=O)Nc3ccccc3)c(=O)c2c1C,1,11,.,55*,15,5,.
CCOC(=O)C(C)Oc1cccc2c(=O)n(CC(=O)NCc3ccc(F)cc3)ccc12 (configuration not stated),22,68*,45,69*,-6,61*,88*
CN(C)CCCn1c(SCC(=O)Nc2nc(-c3cccc(Br)c3)cs2)nc2ccccc2c1=O,68*,-33,?,100*,97*,56*,115*
CCCCCn1c(N2CCC(Cc3ccccc3)CC2)nc2c1c(=O)[nH]c(=O)n2C,57*,22,118*,58*,93*,5,.
CCOC(=O)c1cnc(SC)nc1Nc1cccc2ccccc12,-5,2,27,21,-6,.,.
C/C(=N\NC(=O)c1ccccc1OCc1ccc(F)cc1)c1ccccn1,.,.,31,93*,.,53*,45*
Cc1ccc(CSc2nnc(-c3ccc4c(c3)OCO4)o2)cc1,3,-10,-4,-2,-2,.,.
CCCNc1nc2ccccc2n2c(C)nnc12,0,-24,-2,58*,-1,33,.
SMILES,T cruzi inh,aSyn 5UTR inh,CSC inhib,Mdm2-MdmX inh,SKKanGAS inh,Mdm2-MdmX conf,FLuc counter
CC1(C)Cc2ccccc2C(c2cc3ccccc3oc2=O)=N1,8,28,7,62*,1,26,.
Cc1ccc(C)c2[nH]c(=O)c(CN(CCN3CCCC3)C(=O)Nc3cccc(Cl)c3)cc12,8,6,.,55*,1,36,38*
COc1cc(NC(=O)c2ccc(C)cc2C)ccc1NC(=O)c1cc2ccccc2o1,-22,45,1,84*,-3,62*,39*
COc1ccc(C(=O)Oc2c(CN3CCOCC3)cc(Cl)c3cccnc23)cc1,42,54,14,55*,-14,35,43*
CCCOc1ccc(CN(CCC#N)C(=S)NC(=O)c2ccccc2)cc1,4,-6,31,32,44,.,.
COCCNC(=O)Cn1cc(C(=S)N2CCOCC2)c2ccccc21,-23,22,1,16,3,.,.
O=C(Cn1cnc2scc(-c3ccc(F)cc3)c2c1=O)NCC(c1ccco1)N1CCCC1 (configuration not stated),.,.,.,21,.,.,.
CCOC(=O)c1c2c(n(C)c1C)C(=O)C(=O)c1ccc(Br)cc1-2,-17,110*,121*,95*,59*,98*,48*
COc1ccc(CCNC(=O)c2cc3c(=O)n4ccccc4nc3n(C3CCCCC3)c2=N)cc1,60*,-33,-12,61*,16,38,69*
O=C(CCNS(=O)(=O)c1ccc2ccccc2c1)NCCOc1ccccc1,.,.,.,-25,.,.,.
CC(C)CCNC(=O)C(c1ccco1)N(Cc1ccccc1)C(=O)c1snc(C(N)=O)c1N (configuration not stated),14,5,-8,5,4,.,.
CC1CCCCN1C(=O)c1ccc(C(=O)c2ccccc2)cc1 (configuration not stated),.,.,7,-14,.,.,.
Cc1c(N2C(=O)c3ccccc3C2(O)c2ccccc2)c(=O)n(-c2ccccc2)n1C (configuration not stated),-1,-3,13,-7,-2,.,.
Cc1cccc(-c2n[nH]c([N+](=O)[O-])n2)c1,2,-17,15,6,3,.,.
CCc1ccc(O)c(CNCCNCc2cc(CC)ccc2O)c1,47,53,13,72*,11,37,.
C1CCCCCC(NCCN2CCNCC2)CCCCC1,-11,-49,45,97*,4,93*,23
COc1ccc(/C=N\NC(=O)CNC(=O)C2COc3ccccc3O2)cc1[N+](=O)[O-] (configuration not stated),14,18,-1,12,-2,.,.
O=C(O)c1ccc(NC(=O)C(c2ccccc2)c2ccccc2)cc1,-3,0,-12,19,3,.,.
COc1ccc(CCNC(=O)c2cc3c(=O)n4ccccc4nc3n(CCCN3CCOCC3)c2=N)cc1,29,-39,-1,54*,2,13,.

# Assay outcomes: PubChem, several laboratories
